# Results pooled from the literature.
# Lines come from different studies, so protocols differ.
# Target: MAP/microtubule affinity-regulating kinase 3 (MARK3, Homo sapiens, UniProt P27448)
# Observed: enzyme activity
# Action: inhibitor
SMILES,assay,conditions,remaining activity [%]
CC(C)(O)[C@H]1CC[C@H](Nc2ccc3ncc(-c4cccc(C(F)(F)F)c4)n3n2)CC1,,1 µM,101
FC(F)c1nc2ccccc2n1-c1nc(N2CCOCC2)nc(N2CCOCC2)n1,,10 µM,94
Nc1nc(NC2CCCCC2)sc1C(=O)c1ccccc1,,10 µM,100
NS(=O)(=O)c1ccc(CNc2nc(Nc3cccc(CN4CCOCC4)c3)ncc2Br)cc1,radiometric,1 µM,68
Cc1ccc(C(=O)Nc2ccc(CN3CCN(C)CC3)c(C(F)(F)F)c2)cc1C#Cc1cnc2cccnn12,,23.5 nM,83
CC(C)(C)c1nc2c(s1)c1nc(N)ncc1c1ccc(NS(=O)(=O)c3c(F)cccc3F)c(F)c12,radiometric,1 µM,99
Cc1nn(CC(F)(F)F)cc1Nc1ncc(Br)c(NCc2ccc(S(N)(=O)=O)cc2)n1,radiometric,1 µM,105
CC(C)(C)C(=O)c1sc(NC2CCCCC2)nc1N,,10 µM,112
O=C(Nc1cnn(-c2csc(C(=O)NC3COC3)c2)c1)Nc1c(F)cccc1Cl,,5 µM,99.3
Brc1cnc(Nc2cccc(CN3CCOCC3)c2)nc1NCCc1c[nH]cn1,radiometric,1 µM,16
COc1cc(Nc2cnc(C#N)c(O[C@H](C)CN(C)C)n2)ncc1-c1cnn(C)c1,radiometric,1 µM,98
Cn1c(=O)n(-c2ccc(C(C)(C)C#N)cc2)c2c3cc(-c4cnc5ccccc5c4)ccc3ncc21,,10 µM,100
Cc1sc(C(=O)NC2COC2)cc1-n1cc(NC(=O)Nc2c(F)cccc2Cl)cn1,,10 µM,102
NS(=O)(=O)c1ccc(CNc2nc(Nc3cccc(NC(=O)N4CCCC4)c3)ncc2C2CC2)cc1,radiometric,1 µM,112
CC(C)(C)c1nc(-c2cccc(NS(=O)(=O)c3c(F)cccc3F)c2F)c(-c2ccnc(N)n2)s1,radiometric,1 µM,96
COc1cc(Cl)c(C(=O)N[C@@H](CN[C@H]2CC[C@@H](N)CC2)Cc2ccc(C#N)cc2)cc1-c1ccc(CN[C@H](C)c2ccc(C)cc2)o1,,1 µM,98
NS(=O)(=O)c1ccc(CNc2ccnc(Nc3cccc(NC(=O)N4CCCC4)c3)n2)cc1,radiometric,1 µM,115
